Legend:
[1] = tested on: all five rat muscarinic acetylcholine receptors; assay: Muscarinic selectivity profiling, rat receptors; assay type: cell-based; settings: up to the highest concentration tested (30 µM)
[2] = tested on: all five human muscarinic acetylcholine receptors; assay: Muscarinic selectivity profiling, human receptors; assay type: cell-based; settings: up to the highest concentration tested (30 µM)
human M1 (hM1) receptor [3] = target: T1, human M1 (hM1) receptor (Homo sapiens, UniProt P11229); assay: hM1 PAM functional activity; assay type: cell-based; settings: for hM1 PAM activity (in words): concentrations up to 30 µM
T1 sequence (P11229 1-460): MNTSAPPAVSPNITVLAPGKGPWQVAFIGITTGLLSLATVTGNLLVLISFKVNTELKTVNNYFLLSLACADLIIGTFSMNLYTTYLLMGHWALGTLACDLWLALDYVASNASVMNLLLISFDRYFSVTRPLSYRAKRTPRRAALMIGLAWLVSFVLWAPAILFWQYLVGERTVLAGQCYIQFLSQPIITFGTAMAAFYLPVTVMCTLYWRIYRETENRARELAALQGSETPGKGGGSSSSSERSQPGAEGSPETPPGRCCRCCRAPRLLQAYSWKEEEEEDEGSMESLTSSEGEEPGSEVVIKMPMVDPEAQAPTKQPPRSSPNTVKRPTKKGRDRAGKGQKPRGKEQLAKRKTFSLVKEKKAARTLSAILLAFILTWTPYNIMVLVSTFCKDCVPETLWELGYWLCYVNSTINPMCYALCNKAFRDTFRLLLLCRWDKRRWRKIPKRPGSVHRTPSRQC
Procedure, shortened: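 Human M1 PAM functional assay. Test compound was run at concentrations up to a top level of 30 µM. Efficacy is expressed as percent of the maximal acetylcholine response. Where hM1 EC50 is listed as >10, the figure given is the percent maximal ACh response with test compound at 30 µM. Values are mean ± standard error of the mean of at least three independent determinations, each performed in triplicate.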

human M1 (hM1) receptor [4] = target: T1, human M1 (hM1) receptor; settings: previously reported value; ref 7b; cited from earlier work

Structure (SMILES)	hM1 PAM activity (in words) (human M1 (hM1) receptor [3])	also measured
Cn1cc(-c2ccc(CN3C(=O)C4(OCCO4)c4ccccc43)c(F)c2)cn1 [Compound 3]	–	selectivity across rat muscarinic receptors (M1-M5) [1]: completely selective for the M1 receptors; selectivity across human muscarinic receptors (M1-M5) [2]: completely selective for the M1 receptors
O=C1N(Cc2ccc(Br)cc2)c2ccccc2C12CCCN2 (stereo not drawn) [Compound 13]	inactive	–
CN1CCCC12C(=O)N(Cc1ccc(Br)cc1)c1ccccc12 (stereo not drawn) [Compound 14]	inactive	–
C[Si](C)(C)C1COC2(C1)C(=O)N(Cc1ccc(Br)cc1)c1ccccc12 (stereo not drawn) [Compound 16]	inactive	–
O=C1N(Cc2ccc(Br)cc2)c2ccccc2C12CCCO2 (stereo not drawn) [Compound 17]	inactive	–
CN1CCC2(C1)C(=O)N(Cc1ccc(-c3cnn(C)c3)cc1F)c1ccccc12 (stereo not drawn) [Compound 18d]	–	selectivity across rat muscarinic receptors (M1-M5) [1]: completely selective for the M1 receptors; selectivity across human muscarinic receptors (M1-M5) [2]: completely selective for the M1 receptors; pEC50 (human M1 (hM1) receptor [3]; Table 1, hM1 PAM, mean ± SEM): 5.49 ± 0.10
Cn1cc(-c2ccc(CN3C(=O)C4(CCNC4)c4ccccc43)c(F)c2)cn1 (stereo not drawn) [Compound 18e]	lacked any PAM activity	–
Cn1cc(-c2ccc(CN3C(=O)C4(CCN(c5ccccc5)C4)c4ccccc43)c(F)c2)cn1 (stereo not drawn) [Compound 19s]	inactive	–
Cn1cc(-c2ccc(CN3C(=O)C4(CCN(c5ncccn5)C4)c4ccccc43)c(F)c2)cn1 (stereo not drawn) [Compound 19t]	low micro-molar activity	–
Cc1c(-c2ccc(CN3C(=O)C4(CCN(C5CCCC5)C4)c4ccccc43)c(F)c2)cnn1C (stereo not drawn) [Compound 20c]	eliminated PAM activity	–
Cc1nn(C)c(C)c1-c1ccc(CN2C(=O)C3(CCN(C4CCCC4)C3)c3ccccc32)c(F)c1 (stereo not drawn) [Compound 20d]	inactive	–
Cn1cc(-c2ccc(CN3C(=O)C(=O)c4ccccc43)c(F)c2)cn1 [ML137]	–	%AChmax (human M1 (hM1) receptor [4]): 65%

— publication PMC3594472 (Bioorganic & medicinal chemistry letters, 2013)
